# Source: PubChem BioAssay (several laboratories)
# Compounds with a hit are over-represented: about 4.8% of the library has one in this group of screens.
# HSF1 activator: increases HSF-1 driven luciferase reporter signal | NIH3T3-HGL HSF-1 luciferase reporter, MG132, 8 h; 100% = twice DMSO control signal | activation, % at 9 µM | 1.7% of 300,000 active;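 active = mean replicate activation of at least 50% with a set share of replicates each reaching 50%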;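 note: 0% = median of the neutral control wells and 100% = twice that signal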
# GPR7 antag: blocks human GPR7 receptor signaling; GPR7-expressing cells, fluorescence antagonist assay; inhibition, % at 4.4 µM; P48145; 1.1% of 290,000 active; in the data active = inhibition above about 16%, passing the limit was not always enough;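 note: cells stimulated with the agonist NPW; 0% = agonist with vehicle and 100% = vehicle without agonist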
# Target sequence (P48145 whole entry, looked up): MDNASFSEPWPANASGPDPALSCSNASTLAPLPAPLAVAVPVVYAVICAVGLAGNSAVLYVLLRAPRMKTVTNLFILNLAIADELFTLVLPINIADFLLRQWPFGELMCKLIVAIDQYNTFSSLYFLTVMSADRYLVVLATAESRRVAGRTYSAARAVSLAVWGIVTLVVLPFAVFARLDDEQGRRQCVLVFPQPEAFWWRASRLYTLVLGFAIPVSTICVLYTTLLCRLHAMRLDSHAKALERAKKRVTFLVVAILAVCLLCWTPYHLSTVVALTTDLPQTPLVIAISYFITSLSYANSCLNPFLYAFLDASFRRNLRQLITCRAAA
# 697 NFkB inh: lowers PMA/ionomycin-induced NF-kB signal in 697 B cells. 697 B-cell NF-kB luciferase reporter, 16 h. inhibition, % at 4 µM. 0.33% of 330,000 active. AID 435022; in the data active = inhibition above about 35%
# Jurkat NFkB inh: lowers PMA/ionomycin-induced NF-kB signal in Jurkat cells | PMA/ionomycin-induced NF-kB luciferase reporter, luminescence | inhibition, % at 4 µM | 0.53% of 330,000 active; in the data active = inhibition above about 50%
# T cruzi repl: blocks replication of Trypanosoma cruzi; T. cruzi beta-gal in NIH3T3, luminescence, 90 h; inhibition, % (test concentration not listed); 1.4% of 300,000 active;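 active = mean inhibition across valid replicates above about 55%, limit read from the data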;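 note: signal also drops with host cell toxicity which is not excluded here; 0% = plate median of DMSO wells and 100% = zero luminescence signal; higher percent means less beta-gal luminescence so fewer parasites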
#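 Incubation – ≥90 h infection period, 3 h prior cell attachment · System – NIH/3T3 fibroblasts plus reporter T. cruzi · Doses – compound pinned at 50 nL/well, DMSO · Read-out basis – percent inhibition of parasite-derived β-gal signal · Signal – luminescent β-galactosidase signal after 60 min lysis · Also added – 5000 T. cruzi trypomastigotes/well · Medium – Low-serum DMEM with 2% FBS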
# HSF1 inhib: HSF1 inhibition. NIH3T3-HGL HSE-luciferase, MG132-induced, luminescence 8 h; active compounds read low. activity change, negative = inhibition, % at 7.5 µM (by protocol). 0.77% of 300,000 active. AID 2098;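 active = more than half of replicate wells show activity change below -50%, luminescence cut by over half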;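 note: luciferase reports HSF-1 transcriptional activity via heat shock element; 0% = median of DMSO wells and -100% = zero luminescence signal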
# The depositor's hits bear a star; ? = inconclusive; nt = no result shown.
SMILES,HSF1 activator,GPR7 antag,697 NFkB inh,Jurkat NFkB inh,T cruzi repl,HSF1 inhib
CC(=O)NCCC(=O)Nc1cc(S(=O)(=O)N2CCCCC2)ccc1N1CCN(C)CC1,2,nt,4,-6,76*,2
COc1cc(/C=C(/C#N)c2ccccc2)ccc1Oc1ccc([N+](=O)[O-])cn1,29,-5,16,4,48,-3
CCn1cc(C(=O)NCCCOC(C)C)c(=O)c2cc(S(=O)(=O)N3CCC(C)CC3)ccc21,-5,-2,0,18,9,-14
O=C(NC1CCCCC1)C1CCCN1S(=O)(=O)c1cccc2nsnc12 (stereo not given),54*,-8,6,15,0,8
Nc1ncnc2nc(N3CCN(C(=O)c4ccccc4)CC3)[nH]c12,-80,-3,3,-8,-3,-73*
NC(=O)COc1ccccc1,79*,-1,-1,13,-7,45
CCC(C)(C)C(=O)Nc1cccc(Cl)c1C,-16,-2,1,1,-7,-3
CCCCCCc1nc(C(N)=O)c2[nH]c(=O)n(-c3ccc(OCC)cc3)c2n1,-3,-46,-11,3,13,-8
CC(C)C1/C(=N/O)CC(c2ccccc2)NC1c1ccccc1 (stereo not given),23,21*,9,12,-2,0
CC1(C)Cc2c(C#N)c(NCCO)nc(-c3ccco3)c2CO1,-58,-4,9,13,-17,-52*
O=C(COC(=O)c1ccccc1Br)Nc1ccc2[nH]c(=O)[nH]c2c1,1,nt,2,8,-9,-6
Cc1ccccc1OCCC(=O)Nc1ccc(S(=O)(=O)N(C)C2CCN(C)CC2)cc1,9,nt,19,-18,58*,4
CCN(CC)C(=O)CSc1nnc2nnc3cc(Cl)ccc3n12,9,0,2,10,59*,-5
CC(C)c1ccc(N(C(=O)c2csnn2)C(C(=O)NC(C)(C)C)c2ccncc2)cc1 (stereo not given),66*,11,-41,-50,-13,40
COc1cccc(/C=N/Nc2nnc3c(n2)[nH]c2ccccc23)c1OC,17,-7,-26,-25,5,9
Cc1ccc(C(=O)COC(=O)c2ccc(O)cc2)cc1,122*,-10,-19,-96,-13,58
COc1ccc(Nc2nc(NCc3ccco3)nc(N)c2[N+](=O)[O-])cc1,66*,-14,-4,4,-7,24
CC(=O)N[C@@H](Cc1c[nH]c2ccccc12)C(=O)NCc1ccccc1,65*,-18,-12,-10,-2,15
Cc1ccc(C(=O)NCC(=O)NCC(=O)OCc2ccc(Cl)cc2)cc1,4,-4,25,-6,-28,-3
Cc1c(/C=N/NC(=O)c2ccc(Br)o2)cnn1C,61*,-7,-13,-12,12,21
COc1ccccc1C(=O)Nc1ccnn1C1CCN(C/C=C/c2ccc(F)cc2)CC1,38,2,5,12,25,8
CC(C)(C)C(=O)N1CCN(CCN2C(=O)c3cccc4cccc(c34)C2=O)CC1,-61,6,-7,-9,-6,-53*
Cc1nc2ccccc2nc(=O)c1NNc1ccccc1,65*,6,nt,nt,4,19
CSc1nc2ncc(C(=O)O)c(N)n2n1,2,-3,3,-1,-1,-2
COc1ccc(NC(=O)NNC(=O)c2ccc(-c3ccccc3)cc2)c(OC)c1,-31,-18,2,-2,2,-23
SMILES,HSF1 activator,GPR7 antag,697 NFkB inh,Jurkat NFkB inh,T cruzi repl,HSF1 inhib
Cc1ccc(N/N=C/C=C/c2ccco2)cc1,14,nt,-15,-2,73*,5
CC(C)C(C)N(Cc1ccc(C(=O)O)cc1)C(=O)c1ccc2ccccc2n1 (stereo not given),58*,nt,-3,-7,-13,18
O=C(NNC(=O)c1cccs1)c1ccc([N+](=O)[O-])cc1,-3,2,9,6,5,0
O=C(CCl)N(Cc1ccccc1)c1ccccc1,-6,-4,-7,7,48,-2
CCCc1c(O)nc(SCC(=O)O)[nH]c1=O,-1,-12,14,-10,-36,-3
CCOC(=O)c1nnn(CC(=O)NC(=O)Nc2ccc(F)cc2)c1C(=O)OCC,-78,-7,12,6,-8,-72*
CCN(CC)S(=O)(=O)c1cc(NC(=O)C(C)N2CCN(Cc3ccc4c(c3)OCO4)CC2)ccc1C (stereo not given),-18,-1,-53,-11,?,-4
COc1ccc(/C=N/Nc2nc3ccccc3[nH]2)cc1OC,369*,-9,-30,-51,-18,324
COc1ccc2[nH]cc(/C=C/C(=O)c3ccccc3)c2c1,113*,-2,-126,-57,11,63
COc1cc(C)ccc1OCCCCNCc1ccccc1,-11,-5,-7,9,26,-4
O=c1[nH][nH]c(-c2ccccc2O)c1C(C[N+](=O)[O-])c1ccccc1 (stereo not given),228*,-5,-27,10,-20,165
COc1ccc(NS(=O)(=O)c2cccc(C(=O)NNC(=O)c3cncc(Br)c3)c2)cc1,-6,nt,13,13,-9,-2
COc1ccc(CC(=O)NC(=S)Nc2ccc(S(N)(=O)=O)cc2)cc1,-1,20,5,1,-11,-1
CCOC(=O)C1CCN(c2ncnc3c2c(-c2ccccc2)cn3-c2ccccc2)CC1,23,3,1,-2,59*,2
CCn1c(SCC(=O)N2CCN(c3ccccc3)CC2)nc2c([nH]c3ccccc32)c1=O,20,-15,12,3,-8,13
Cc1ccc(C2=NOC(=O)/C2=C\C=C\c2ccccc2)cc1,133*,0,nt,nt,?,77
Cc1nnc(N2CCC(C(=O)N3CCCCC3)CC2)c2nn(-c3ccc(Cl)cc3)c(C)c12,17,9,4,38,40,2
Cc1ccc(CCN2CC(C(=O)NCCCN(C)Cc3ccccc3)CC2=O)cc1 (stereo not given),-10,-13,5,5,63*,-7
CCC1Oc2ccccc2N(CC(=O)NCC2CCCO2)C1=O (stereo not given),-5,-8,5,-2,1,-5
O=[N+]([O-])c1cc([N+](=O)[O-])c2cc3ccccc3nc2c1,139*,30,-144,14,10,94
